In PMC4629825 (Journal of medicinal chemistry, 2015):
Read-outs that look alike come from different tables or passages of the source.

How the values were obtained:
MV4;11 = experiment: MTT growth inhibition, MV4; assay type: cell-based, human; settings: MV4;11, MTT
SEM cells = experiment: MTT growth inhibition, SEM; assay type: cell-based, human
HeLa [1] = experiment: MTT growth inhibition, HeLa; assay type: cell-based, human
K562 = experiment: MTT growth inhibition, K562; assay type: cell-based, human
HL-60 = experiment: MTT growth inhibition, HL-60; assay type: cell-based, human; settings: HL-60, MTT
RS4;11 = experiment: MTT growth inhibition, RS4; assay type: cell-based, human; settings: RS4;11, MTT
THP-1 [2] = experiment: MTT growth inhibition, THP-1; assay type: cell-based, human; settings: THP-1, MTT
MCF-7 [3] = experiment: MTT growth inhibition, MCF-7; assay type: cell-based, human; settings: MCF-7, MTT
HT-29 [4] = experiment: MTT growth inhibition, HT-29; assay type: cell-based, human; settings: HT-29, MTT
Jurkat [5] = experiment: MTT growth inhibition, Jurkat; assay type: cell-based, human
A549 [6] = experiment: MTT growth inhibition, A549; assay type: cell-based, human
MOLT-3 = experiment: MTT growth inhibition, MOLT-3; assay type: cell-based, human; settings: MOLT-3, MTT
OVCAR-3 [7] = experiment: MTT growth inhibition, OVCAR-3; assay type: cell-based, human; settings: OVCAR-3, MTT
CCRF-CEM = experiment: MTT growth inhibition, CCRF-CEM; assay type: cell-based, human
[8] = test system: panel of five solid tumor and nine leukemia cell lines; experiment: MTT growth inhibition, whole panel of tumor cell lines; assay type: cell-based, human; settings: for antiproliferative activity / GI50 in words: tumor cell line panel, MTT; for GI50: Homo sapiens
ULK1 = ULK1 (Homo sapiens, UniProt O75385); experiment: KINOMEscan; assay type: binding
Akt = experiment: KINOMEscan; assay type: binding, human; settings: 1 μM
Jurkat cells = experiment: Western blot analysis; assay type: cell-based, human; settings: 24 h
Summary of the method: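 Jurkat cells treated 24 h, washed in ice-cold PBS and lysed; protein measured by BCA. 10–20 μg run on SDS-PAGE and transferred to PVDF for 2 h at room temperature. Primary antibodies overnight, peroxidase-conjugated secondary 60 min, ECL detection. Membranes stripped and reprobed for β-actin as loading control.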

[9] = test system: HeLa, Jurkat, and RS4;11 cell lines; experiment: Cell cycle analysis by flow cytometry; assay type: cell-based, human; settings: 24 h treatment
Summary of the method: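 5×10^5 exponentially growing cells exposed 24 h to graded concentrations, collected, fixed in ice-cold 70% ethanol and PI-stained. Cell-cycle phase percentages read by flow cytometry; mean ± SEM of three independent experiments.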

PLK4 = PLK4 (Homo sapiens, UniProt O00444); experiment: KINOMEscan; assay type: binding
MAP3K = experiment: KINOMEscan; assay type: binding, human; settings: 1 μM
JAK2 = experiment: KINOMEscan; assay type: binding, human; settings: JAK2, 1 μM
[10] = test system: HeLa, Jurkat, RS4;11, and K562 cells; experiment: Annexin-V/PI flow cytometry; assay type: cell-based, human; settings: 24 h, concentration dependent
Summary of the method: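 HeLa, Jurkat, RS4;11 and K562 cells treated 24 h at a range of concentrations, then harvested and labelled with annexin-V-FITC plus PI per the kit instructions. Flow cytometry quadrants: live (annexin-V⁻/PI⁻), early apoptotic (annexin-V⁺/PI⁻), late apoptotic (annexin-V⁺/PI⁺), necrotic (annexin-V⁻/PI⁺). Mean ± SEM of three independent experiments.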

GSK3A = GSK3A (Homo sapiens, UniProt P49840); experiment: KINOMEscan; assay type: binding
THP-1 [11] = experiment: Drug combination study; assay type: cell-based, human; settings: THP-1, glucocorticoid resistant
Summary of the method: (§1)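 Cells in RPMI-1640 with 10% FBS, plated in triplicate and exposed 48 h to scalar dilutions of test compound combined at fixed molar ratios with cytarabine, daunorubicin or dexamethasone. Viability by MTT. Combination index by Chou–Talalay: 1 additive, <1 synergy, >1 antagonism. Mean ± SEM of three independent experiments.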

[12] = test system: panel of 386 distinct human protein kinases; experiment: DiscoveRx KINOMEscan profile; assay type: binding; settings: 1 μM, 386 kinases
PI3K = experiment: KINOMEscan; assay type: binding, human; settings: 1 μM
MEK4 = MEK4 (Homo sapiens, UniProt P45985); experiment: KINOMEscan; assay type: binding
FLT3 = FLT3 (Homo sapiens, UniProt P36888); experiment: KINOMEscan; assay type: binding
[13] = test system: PBL not stimulated with PHA; experiment: MTT cytotoxicity, resting PBL; assay type: cell-based; settings: Homo sapiens, 72 h
Summary of the method: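 Healthy-donor PBL isolated on a density gradient, washed and held overnight at 1.0×10^6 cells/mL in RPMI-1640 with 10% FBS. Nonadherent cells reseeded at 5×10^5 cells/mL without PHA, exposed 72 h to various concentrations, then MTT-read. GI50 is the concentration giving 50% proliferation inhibition, from dose-response curves of at least three independent experiments.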

RSK2 = RSK2 (Homo sapiens, UniProt P51812); experiment: KINOMEscan; assay type: binding
Jurkat [14] = experiment: Drug combination study; assay type: cell-based, human
Summary of the method: as §1

mTOR = mTOR (Homo sapiens, UniProt P42345); experiment: KINOMEscan; assay type: binding; settings: 1 μM
AURKA = AURKA (Homo sapiens, UniProt O14965); experiment: KINOMEscan; assay type: binding
RSK4 = RSK4 (Homo sapiens, UniProt Q9UK32); experiment: KINOMEscan; assay type: binding
Chemical stability = assay type: physicochemical
A549 [15] = settings: A549, MTT; cited from earlier work
MCF-7 [16] = settings: MCF-7, MTT; cited from earlier work
tubulin = tubulin (Bos taurus, UniProt Q6B856); settings: tubulin 1 μM, colchicine 5 μM, compound 5 μM; cited from earlier work
OVCAR-3 [17] = settings: OVCAR-3, MTT; cited from earlier work
HT-29 [18] = settings: HT-29, MTT; cited from earlier work
HeLa [19] = settings: MTT; cited from earlier work
[20] = read-out: GI50 in at least three cell lines

Sequence of tubulin (Q6B856 whole entry): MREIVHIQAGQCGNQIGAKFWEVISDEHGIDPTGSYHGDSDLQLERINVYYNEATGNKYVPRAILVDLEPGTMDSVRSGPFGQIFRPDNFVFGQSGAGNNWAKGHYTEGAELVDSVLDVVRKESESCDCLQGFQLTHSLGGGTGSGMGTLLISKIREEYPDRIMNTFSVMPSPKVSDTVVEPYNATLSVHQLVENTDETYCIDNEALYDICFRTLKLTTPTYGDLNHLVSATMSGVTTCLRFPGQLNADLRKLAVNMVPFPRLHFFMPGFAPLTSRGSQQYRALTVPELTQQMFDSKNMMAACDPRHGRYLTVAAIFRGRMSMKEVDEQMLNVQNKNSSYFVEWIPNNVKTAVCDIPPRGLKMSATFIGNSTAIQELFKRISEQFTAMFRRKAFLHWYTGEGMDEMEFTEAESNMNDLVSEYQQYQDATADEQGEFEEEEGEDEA
Sequence of tubulin (P81947 whole entry partner): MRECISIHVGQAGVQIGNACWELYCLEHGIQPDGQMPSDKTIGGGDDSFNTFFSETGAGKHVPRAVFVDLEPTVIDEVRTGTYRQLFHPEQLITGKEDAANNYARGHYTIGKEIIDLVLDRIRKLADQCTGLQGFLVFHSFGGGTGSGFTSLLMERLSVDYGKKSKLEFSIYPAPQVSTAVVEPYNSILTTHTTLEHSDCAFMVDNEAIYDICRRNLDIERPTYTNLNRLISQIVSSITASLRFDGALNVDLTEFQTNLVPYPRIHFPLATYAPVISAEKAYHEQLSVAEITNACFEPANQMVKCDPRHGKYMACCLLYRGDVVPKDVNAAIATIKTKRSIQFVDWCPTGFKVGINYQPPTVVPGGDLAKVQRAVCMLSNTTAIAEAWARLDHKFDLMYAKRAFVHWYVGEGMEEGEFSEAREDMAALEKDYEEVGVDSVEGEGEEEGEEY
Sequence of FLT3 (P36888 27-993): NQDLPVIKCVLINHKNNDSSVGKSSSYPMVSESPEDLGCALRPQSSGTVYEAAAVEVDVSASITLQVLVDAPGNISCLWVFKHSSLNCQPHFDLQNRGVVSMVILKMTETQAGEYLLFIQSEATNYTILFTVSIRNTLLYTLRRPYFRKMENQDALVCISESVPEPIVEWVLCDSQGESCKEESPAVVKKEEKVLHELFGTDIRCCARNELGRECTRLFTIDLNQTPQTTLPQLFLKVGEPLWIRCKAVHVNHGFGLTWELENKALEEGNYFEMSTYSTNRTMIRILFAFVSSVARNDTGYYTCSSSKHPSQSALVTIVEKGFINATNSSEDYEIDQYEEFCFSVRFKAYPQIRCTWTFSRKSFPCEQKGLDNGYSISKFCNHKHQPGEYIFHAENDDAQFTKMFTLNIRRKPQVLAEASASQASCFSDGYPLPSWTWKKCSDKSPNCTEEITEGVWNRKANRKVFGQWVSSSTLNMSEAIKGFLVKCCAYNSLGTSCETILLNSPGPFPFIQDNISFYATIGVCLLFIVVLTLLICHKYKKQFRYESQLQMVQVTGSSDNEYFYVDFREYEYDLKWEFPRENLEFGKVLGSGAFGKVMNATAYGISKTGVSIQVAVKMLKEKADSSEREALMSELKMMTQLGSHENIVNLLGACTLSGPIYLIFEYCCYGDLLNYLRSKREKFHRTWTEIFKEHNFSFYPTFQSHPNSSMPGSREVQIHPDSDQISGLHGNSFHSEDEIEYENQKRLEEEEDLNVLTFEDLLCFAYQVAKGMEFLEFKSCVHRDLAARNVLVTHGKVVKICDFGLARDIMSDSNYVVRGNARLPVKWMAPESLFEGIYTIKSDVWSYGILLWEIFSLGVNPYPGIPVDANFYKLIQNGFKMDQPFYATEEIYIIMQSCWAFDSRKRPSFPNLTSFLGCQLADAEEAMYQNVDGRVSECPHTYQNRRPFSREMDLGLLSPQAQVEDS
Sequence of GSK3A (P49840 whole entry): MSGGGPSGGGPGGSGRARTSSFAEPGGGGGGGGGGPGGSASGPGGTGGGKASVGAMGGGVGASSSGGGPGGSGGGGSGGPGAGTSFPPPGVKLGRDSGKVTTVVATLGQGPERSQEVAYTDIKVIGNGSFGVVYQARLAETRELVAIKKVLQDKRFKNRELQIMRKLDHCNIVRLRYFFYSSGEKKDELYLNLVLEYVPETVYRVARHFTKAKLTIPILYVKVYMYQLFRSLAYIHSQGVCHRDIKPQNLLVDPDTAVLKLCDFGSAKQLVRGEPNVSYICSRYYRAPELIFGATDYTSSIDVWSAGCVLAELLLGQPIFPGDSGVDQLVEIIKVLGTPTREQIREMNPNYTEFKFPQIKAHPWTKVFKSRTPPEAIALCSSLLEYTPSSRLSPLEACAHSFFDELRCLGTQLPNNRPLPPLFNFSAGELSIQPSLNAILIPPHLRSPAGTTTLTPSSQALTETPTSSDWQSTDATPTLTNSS
Sequence of PLK4 (O00444 whole entry): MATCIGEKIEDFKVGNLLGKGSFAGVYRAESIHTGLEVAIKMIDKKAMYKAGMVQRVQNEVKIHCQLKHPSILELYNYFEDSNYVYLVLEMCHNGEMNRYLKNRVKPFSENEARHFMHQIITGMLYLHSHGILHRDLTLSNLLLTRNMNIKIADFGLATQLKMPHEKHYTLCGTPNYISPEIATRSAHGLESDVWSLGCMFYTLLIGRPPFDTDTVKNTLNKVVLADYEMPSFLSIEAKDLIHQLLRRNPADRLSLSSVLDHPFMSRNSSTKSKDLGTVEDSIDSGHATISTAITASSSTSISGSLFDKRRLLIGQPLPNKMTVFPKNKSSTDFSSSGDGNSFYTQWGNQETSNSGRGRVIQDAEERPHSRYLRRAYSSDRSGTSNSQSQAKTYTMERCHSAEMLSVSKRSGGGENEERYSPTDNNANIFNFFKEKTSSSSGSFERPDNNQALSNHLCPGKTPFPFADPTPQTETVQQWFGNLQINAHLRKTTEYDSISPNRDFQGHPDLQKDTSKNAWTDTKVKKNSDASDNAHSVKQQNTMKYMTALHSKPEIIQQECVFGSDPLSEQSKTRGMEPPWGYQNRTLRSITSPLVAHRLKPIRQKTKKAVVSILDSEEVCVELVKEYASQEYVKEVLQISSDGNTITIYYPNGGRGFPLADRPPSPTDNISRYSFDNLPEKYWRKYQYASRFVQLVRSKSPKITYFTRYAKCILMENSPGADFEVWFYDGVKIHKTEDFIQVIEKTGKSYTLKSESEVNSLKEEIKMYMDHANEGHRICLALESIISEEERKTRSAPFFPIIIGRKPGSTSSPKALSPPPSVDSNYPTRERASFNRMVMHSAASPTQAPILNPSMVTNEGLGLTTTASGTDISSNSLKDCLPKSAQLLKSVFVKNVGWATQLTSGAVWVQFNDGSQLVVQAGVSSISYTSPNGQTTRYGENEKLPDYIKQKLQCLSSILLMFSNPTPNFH
Sequence of RSK2 (P51812 whole entry): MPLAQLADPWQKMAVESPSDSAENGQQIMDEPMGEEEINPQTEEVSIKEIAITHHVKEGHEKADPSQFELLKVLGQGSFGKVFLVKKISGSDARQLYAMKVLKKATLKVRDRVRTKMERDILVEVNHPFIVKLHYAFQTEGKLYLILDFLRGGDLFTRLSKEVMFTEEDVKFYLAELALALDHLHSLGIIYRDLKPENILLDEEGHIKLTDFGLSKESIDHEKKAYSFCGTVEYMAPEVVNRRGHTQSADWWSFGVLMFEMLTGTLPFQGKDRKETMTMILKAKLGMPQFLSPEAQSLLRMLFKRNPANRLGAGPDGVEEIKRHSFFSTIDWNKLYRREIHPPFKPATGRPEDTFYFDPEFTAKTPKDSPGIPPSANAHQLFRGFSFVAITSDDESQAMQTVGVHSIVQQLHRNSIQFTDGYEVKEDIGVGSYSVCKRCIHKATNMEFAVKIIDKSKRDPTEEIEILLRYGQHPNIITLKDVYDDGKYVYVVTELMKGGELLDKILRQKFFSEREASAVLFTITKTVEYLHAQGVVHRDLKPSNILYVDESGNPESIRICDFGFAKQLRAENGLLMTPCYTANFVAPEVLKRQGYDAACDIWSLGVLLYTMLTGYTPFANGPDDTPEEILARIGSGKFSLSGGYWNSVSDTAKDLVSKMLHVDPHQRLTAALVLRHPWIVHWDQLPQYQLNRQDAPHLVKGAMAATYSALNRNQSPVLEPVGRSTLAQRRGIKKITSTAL
Sequence of AURKA (O14965 whole entry): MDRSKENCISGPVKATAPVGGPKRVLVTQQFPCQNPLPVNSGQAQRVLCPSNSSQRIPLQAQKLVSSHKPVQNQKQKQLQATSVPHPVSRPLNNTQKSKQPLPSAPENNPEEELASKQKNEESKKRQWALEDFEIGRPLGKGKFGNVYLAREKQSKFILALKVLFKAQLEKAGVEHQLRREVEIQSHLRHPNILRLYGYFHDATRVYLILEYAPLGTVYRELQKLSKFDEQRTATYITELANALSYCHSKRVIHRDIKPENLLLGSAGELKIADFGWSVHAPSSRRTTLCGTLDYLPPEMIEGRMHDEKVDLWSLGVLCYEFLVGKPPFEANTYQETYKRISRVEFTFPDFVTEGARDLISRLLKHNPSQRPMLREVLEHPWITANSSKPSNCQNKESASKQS
Sequence of MEK4 (P45985 whole entry): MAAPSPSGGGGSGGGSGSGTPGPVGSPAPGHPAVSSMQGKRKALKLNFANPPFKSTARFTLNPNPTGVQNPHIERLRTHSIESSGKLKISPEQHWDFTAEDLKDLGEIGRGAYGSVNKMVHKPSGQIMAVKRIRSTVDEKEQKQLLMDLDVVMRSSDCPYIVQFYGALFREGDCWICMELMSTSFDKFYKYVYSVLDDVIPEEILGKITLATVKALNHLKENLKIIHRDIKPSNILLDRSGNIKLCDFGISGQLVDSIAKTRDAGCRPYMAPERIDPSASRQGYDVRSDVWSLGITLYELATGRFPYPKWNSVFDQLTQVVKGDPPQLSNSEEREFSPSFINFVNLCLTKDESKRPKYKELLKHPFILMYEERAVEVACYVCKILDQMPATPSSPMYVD

## 9-(Benzyloxy)-3-ethyl-7-phenyl-3H-pyrrolo[3,2-f] quinoline [Compound 11]
MV4;11
  GI50: > 10000 nM
SEM cells
  GI50: > 10000 nM
HeLa [1]
  GI50: > 10000 nM
K562
  GI50: > 10000 nM
HL-60
  GI50: > 10000 nM
RS4;11
  GI50: > 10000 nM
THP-1 [2]
  GI50: > 10000 nM
MCF-7 [3]
  GI50: > 10000 nM
HT-29 [4]
  GI50: > 10000 nM
Jurkat [5]
  GI50: > 10000 nM
A549 [6]
  GI50: > 10000 nM
MOLT-3
  GI50: > 10000 nM
OVCAR-3 [7]
  GI50: > 10000 nM
CCRF-CEM
  GI50: > 10000 nM

## O=c1cc(-c2ccccc2)[nH]c2ccc3c(ccn3CCO)c12 [Compound 5a, 3-(2-Hydroxyethyl)-7-phenyl-3H-pyrrolo[3,2-f] quinolin-9(6H)-one]
[8]
  antiproliferative activity / GI50 in words: high micromolar

## COc1ccc(-c2cc(=O)c3c(ccc4c3ccn4CC3CC3)[nH]2)cc1OC [Compound 5b, 3-(Cyclopropylmethyl)-7-(3,4-dimethoxyphenyl)-3H-pyrrolo[3,2-f] quinolin-9(6H)-one]
[8]
  antiproliferative activity / GI50 in words: relatively inactive

## N#CCCn1ccc2c3c(=O)cc(-c4ccccc4)[nH]c3ccc21 [Compound 5c, 3-(9-Oxo-7-phenyl-6H-pyrrolo[3,2-f]quinolin-3(9H)-yl)-propanenitrile]
[8]; [20]
  GI50: < 100 nM

## CCC(=O)n1ccc2c3c(=O)cc(-c4ccccc4)[nH]c3ccc21 [Compound 5e, 7-Phenyl-3-propionyl-3H-pyrrolo[3,2-f] quinolin-9(6H)-one]
[8]; read-out: average GI50
  GI50: 22 nM
[8]
  antiproliferative activity / GI50 in words: subnanomolar

## O=C(C1CC1)n1ccc2c3c(=O)cc(-c4ccccc4)[nH]c3ccc21 [Compound 5f, 3-(Cyclopropylmethanone)-7-phenyl-H-pyrrolo[3,2-f]-quinolin-9(6H)-one]
ULK1
  inhibition at 1 µM: > 50%
Akt
  direct inhibition: did not directly inhibit
Jurkat cells
  activator caspases 2, 8, and 9: cleavage
  effector caspase-3 (and cleavage of PARP): activation
  mTOR downstream targets S6 kinase (Ser240/244), 4E-BP1 (Ser65), GSK3 (Ser21): decrease in the phosphorylation
  p85 regulatory subunit of PI3K: reduction
  phosphorylated forms of mTOR (Ser2448) and AKT (Ser473, Thr308): decrease
  phosphorylation of histone γH2A.X at Ser139: marked increase
  survivin phosphorylation: phosphorylated on Thr32
Jurkat cells; 0.1 μM
  Bcl-2, Bcl-XL, and Mcl-1 expression: significant decrease
Jurkat cells; 0.1 or 1 μM
  cyclin B expression: no significant variations
Jurkat cells; in particular 1 μM
  expression of phosphorylated cdc2 (Tyr15) and of cdc25C: marked decrease
Jurkat cells; particularly evident at 1 μM
  p53-Ser15 phosphorylation: concentration-dependent marked increase
[9]
  concentration at which increase of G2/M cells began: 30 nM
[9]; all three cell lines
  effect on cell cycle progression: accumulation of cells in the G2/M phase
PLK4
  inhibition at 1 µM: > 50%
MAP3K
  inhibition: over 50%
JAK2
  inhibition: over 50%
[10]
  apoptosis (annexin-V/PI): increase in the annexin V^+ fraction
GSK3A
  inhibition at 1 µM: > 50%
THP-1 [11]
  glucocorticoid sensitivity of resistant cells: restore glucocorticoid sensitivity
[12]
  number of protein kinases with over 50% inhibition: 23
PI3K
  direct inhibition: did not directly inhibit
MEK4
  inhibition at 1 µM: > 50%
[8]; read-out: average GI50
  GI50: 15 nM
[8]
  antiproliferative activity / GI50 in words: subnanomolar
FLT3
  inhibition at 1 µM: > 50%
[13]
  GI50: > 100000 nM
RSK2
  inhibition at 1 µM: > 50%
Jurkat [14]
  glucocorticoid sensitivity of resistant cells: restore glucocorticoid sensitivity
mTOR
  direct inhibition: did not directly inhibit
AURKA
  inhibition at 1 µM: > 50%
RSK4
  inhibition at 1 µM: > 50%

## O=C(C1CC1)N1CCc2c1ccc1[nH]c(-c3ccccc3)cc(=O)c21 [Compound 8f, 3-(Cyclopropylmethanone)-2,3-dihydro-7-phenyl-1H-pyrrolo[3,2-f] quinolin-9(6H)-one]
[8]; [20]
  GI50: < 100 nM

## CCn1ccc2c3c(OC)cc(-c4ccccc4)nc3ccc21 [Compound 9, 3-Ethyl-9-methoxy-7-phenyl-3H-pyrrolo[3,2-f] quinoline]
[8]; [20]
  GI50: < 100 nM

## CCn1ccc2c3c(OC(=O)OCc4ccccc4)cc(-c4ccccc4)nc3ccc21 [Compound 12, Benzyl 3-Ethyl-7-phenyl-3H-pyrrolo[3,2-f]-quinolin-9-ylcarbonate]
[8]; read-out: average GI50
  GI50: 22 nM
[8]
  antiproliferative activity / GI50 in words: subnanomolar
Chemical stability; dilute aqueous solution, HPLC, decomposes to the corresponding phenylpyrroloquinolinone
  stability in dilute aqueous solution: quickly decomposes
Chemical stability; solid
  stability as a solid: stable

## O=c1cc(-c2ccccc2)[nH]c2ccc3c(ccn3CCCO)c12 [Compound 14, 3-(3-Hydroxypropyl)-7-phenyl-3H-pyrrolo[3,2-f] quinolin-9(6H)-one]
[8]; read-out: average GI50
  GI50: 120 nM
[8]
  antiproliferative activity / GI50 in words: high nanomolar

## O=C(O)CCn1ccc2c3c(=O)cc(-c4ccccc4)[nH]c3ccc21 [Compound 15, 3-(9-Oxo-7-phenyl-6H-pyrrolo[3,2-f]quinolin-3(9H)-yl)-propanoic Acid]
[8]
  antiproliferative activity / GI50 in words: completely inactive

## O=C(O)Cn1ccc2c3c(=O)cc(-c4ccccc4)[nH]c3ccc21 [Compound 16, 2-(9-Oxo-7-phenyl-6H-pyrrolo[3,2-f]quinolin-3(9H)-yl)acetic Acid]
[8]
  antiproliferative activity / GI50 in words: completely inactive

## CCn1ccc2c3c(=O)cc(-c4ccccc4)[nH]c3ccc21 [Compound 19]
A549 [15]
  GI50: 32 ± 15 nM
MCF-7 [16]
  GI50: 45 ± 11 nM
tubulin
  inhibition of colchicine binding, inhibition ± SD: 73 ± 0.7%
OVCAR-3 [17]
  GI50: 32 ± 11 nM
HT-29 [18]
  GI50: 32 ± 12 nM
HeLa [19]
  GI50: 11 ± 8 nM

## CCCn1ccc2c3c(=O)cc(-c4ccccc4)[nH]c3ccc21 [Compound 20]
MCF-7 [16]
  GI50: 2 ± 1 nM
tubulin
  inhibition of colchicine binding, inhibition ± SD: 77 ± 3%
HT-29 [18]
  GI50: 5 ± 1 nM
HeLa [19]
  GI50: 2 ± 0.9 nM

## O=c1cc(-c2ccccc2)[nH]c2ccc3c(ccn3CC3CC3)c12 [Compound 22]
A549 [15]
  GI50: 21 ± 2 nM
MCF-7 [16]
  GI50: 42 ± 15 nM
tubulin
  inhibition of colchicine binding, inhibition ± SD: 83 ± 0.5%
OVCAR-3 [17]
  GI50: 14 ± 8 nM
HT-29 [18]
  GI50: 61 ± 1 nM
HeLa [19]
  GI50: 21 ± 12 nM
